Test results taken from ChEMBL document CHEMBL2396518, “A facile synthesis, anti-inflammatory and analgesic activity of isoxazolyl-2,3-dihydrospiro[benzo[f]isoindole-1,3'-indoline]-2',4,9-triones” (2013).

How the values were obtained:
Type in all cases: functional
[1] = tested on: Mus musculus; assay: Analgesic activity in Swiss albino mouse assessed as inhibition of acetic acid-induced writhing at 50 mg/kg, po administered 30 mins followed by acetic acid challenge measured for 20 mins relative to control
Method in brief: (§1)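 Mice were fasted 18 h with water ad libitum and split into 6 groups. Test agents were dosed orally at 50 mg/kg, with diclofenac 50 mg/kg as standard. After 30 min, 1.0% v/v acetic acid was given ip at 1 mL/100 g. Writhes were counted over 20 min. % inhibition = (mean control writhes − mean test writhes)/mean control writhes × 100. Results are mean ± S.E.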

[2] = tested on: Rattus norvegicus; assay: Antiinflammatory activity in carrageenan-induced Wistar rat paw edema model assessed as paw volume at 100 mg/kg, po administered 30 mins prior to carrageenan challenge measured at 6 hrs by plethysmographic analysis (reference value: 0.96 +/- 0.03 ml)
[3] = tested on: Rattus norvegicus; assay: Antiinflammatory activity in carrageenan-induced Wistar rat paw edema model assessed as paw volume at 100 mg/kg, po administered 30 mins prior to carrageenan challenge measured at 4 hrs by plethysmographic analysis (reference value: 1.2 +/- 0.05 ml)
[4] = tested on: Rattus norvegicus; assay: Antiinflammatory activity in carrageenan-induced Wistar rat paw edema model assessed as paw volume at 100 mg/kg, po administered 30 mins prior to carrageenan challenge measured at 2 hrs by plethysmographic analysis (reference value: 1.07 +/- 0.08 ml)
[5] = tested on: Rattus norvegicus; assay: Antiinflammatory activity in carrageenan-induced Wistar rat paw edema model assessed as paw volume at 100 mg/kg, po administered 30 mins prior to carrageenan challenge measured at 1 hr by plethysmographic analysis (reference value: 0.90 +/- 0.05 ml)
[6] = tested on: Mus musculus; assay: Analgesic activity in Swiss albino mouse assessed as inhibition of acetic acid-induced writhing at 50 mg/kg administered 30 mins followed by acetic acid challenge measured for 20 mins relative to control; method in brief: as §1

SMILES | inhibition in vivo at 50 mg/kg [1] [%] | Activity [2] [mL] | Activity [3] [mL] | Activity [4] [mL] | Activity [5] [mL] | inhibition in vivo at 50 mg/kg [6] [%]
COc1ccc2c(c1)C1(C(=O)N2)C2=C(CN1c1c(C)noc1/C=C/c1ccccc1)C(=O)c1ccccc1C2=O (stereo unspecified) | 18.4 | 0.6 | 0.81 | 0.91 | 0.73 | –
COc1ccc(/C=C/c2onc(C)c2N2CC3=C(C(=O)c4ccccc4C3=O)C23C(=O)Nc2ccccc23)cc1 (stereo unspecified) | 19.6 | 0.6 | 0.65 | 0.91 | 0.8 | –
Cc1noc(/C=C/c2ccccc2O)c1N1CC2=C(C(=O)c3ccccc3C2=O)C12C(=O)Nc1ccccc12 (stereo unspecified) | 20.4 | 0.52 | 0.8 | 0.81 | 0.78 | –
Cc1ccc(/C=C/c2onc(C)c2N2CC3=C(C(=O)c4ccccc4C3=O)C23C(=O)Nc2ccccc23)cc1 (stereo unspecified) | 26.3 | 0.54 | 0.69 | 0.8 | 0.7 | –
Cc1noc(/C=C/c2c(Cl)cccc2Cl)c1N1CC2=C(C(=O)c3ccccc3C2=O)C12C(=O)Nc1ccccc12 (stereo unspecified) | 48.3 | 0.4 | 0.67 | 0.7 | 0.54 | –
O=C(O)Cc1ccccc1Nc1c(Cl)cccc1Cl [DICLOFENAC] | – | – | – | – | – | 53.6
Cc1noc(/C=C/c2ccccc2)c1N1CC2=C(C(=O)c3ccccc3C2=O)C12C(=O)Nc1ccccc12 (stereo unspecified) | 22.4 | 0.6 | 0.75 | 0.84 | 0.75 | –
Cc1noc(/C=C/c2ccc(Cl)cc2Cl)c1N1CC2=C(C(=O)c3ccccc3C2=O)C12C(=O)Nc1ccccc12 (stereo unspecified) | 44.8 | 0.32 | 0.54 | 0.71 | 0.57 | –
Cc1ccc2c(c1)C1(C(=O)N2)C2=C(CN1c1c(C)noc1/C=C/c1ccccc1)C(=O)c1ccccc1C2=O (stereo unspecified) | 19.5 | 0.55 | 0.83 | 0.89 | 0.77 | –
Cc1noc(/C=C/c2ccccc2)c1N1CC2=C(C(=O)c3ccccc3C2=O)C12C(=O)Nc1ccc(Cl)cc12 (stereo unspecified) | 16.5 | 0.63 | 0.82 | 0.83 | 0.82 | –
Cc1noc(/C=C/c2ccc(Cl)cc2)c1N1CC2=C(C(=O)c3ccccc3C2=O)C12C(=O)Nc1ccccc12 (stereo unspecified) | 50.4 | 0.41 | 0.65 | 0.69 | 0.54 | –
